Assay results from ChEMBL document CHEMBL3804775, “Development of a Potent, Specific CDK8 Kinase Inhibitor Which Phenocopies CDK8/19 Knockout Cells” (ACS Med Chem Lett, 2016).
≈ marks a conversion by molar mass, not a printed value. Calls of active or inactive are those of the source. The calls are words filed in the database; no cut-off is given here.

What was measured:
CDK8/Cyclin C = CDK8/Cyclin C (Homo sapiens, UniProt P49336); assay: Inhibition of full length human recombinant His-tagged CDK8/Cyclin C expressed in baculovirus expression system by fluorescence polarization assay
[1] = Plasma protein binding in human; type: ADME, cell-free; details: read-out: PPB (converted)
[2] = Plasma protein binding in rat; type: ADME, cell-free; details: read-out: PPB (converted)
[3] = Plasma protein binding in mouse; type: ADME, cell-free; details: read-out: PPB (converted)
[4] = Kinetic solubility in DMSO/phosphate buffered saline at pH 7.4 at 200 uM after 24 hrs by UHPLC based chemiluminescent nitrogen detection method; type: physicochemical; details: read-out: Kinetic_solubility
[5] = Antiproliferative activity against human HCT116 cells after 72 hrs by Celltiter-Glo reagent based assay in presence of 10% fetal bovine serum; type: functional, cell-based; details: HCT-116, 72 h
[6] = Antiproliferative activity against human HCT116 cells after 72 hrs by Celltiter-Glo reagent based assay in presence of 0.625% fetal bovine serum; type: functional, cell-based; details: HCT-116, 72 h
[7] = Ratio of EC50 for antiproliferative activity against human HCT116 cells after 72 hrs by Celltiter-Glo reagent based assay to IC50 for inhibition of full length human recombinant His-tagged CDK8/Cyclin C expressed in baculovirus expression system by fluorescence polarization assay; set-up: species or system HCT-116
CDK9/cyclin T1 = CDK9/cyclin T1 (Homo sapiens, UniProt P50750); assay: Inhibition of full length human recombinant His-tagged CDK9/Cyclin T expressed in baculovirus expression system using Cdk7/9tide as substrate by adapta assay
[8] = Permeability from apical to basolateral side in MDCK cells; type: ADME, cell-based, Canis lupus familiaris; details: dog, read-out: permeability
HCT-116 [9] = assay: Antiproliferative activity against CDK8 knockout human HCT116 cells after 72 hrs by Celltiter-Glo reagent based assay; type: functional, cell-based
Outline: (§1)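 HCT-116 CDK8 knockout and CDK8/CDK19 double knockout clones, derived from wild-type HCT-116, were incubated alongside the parent line with varying concentrations of compound. Cell viability was read at 72 h to give growth-inhibition curves.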

HCT-116 [10] = assay: Antiproliferative activity against CDK8/CDK19 double knockout human HCT116 cells after 72 hrs by Celltiter-Glo reagent based assay; type: functional, cell-based; outline: as §1
[11] = biological target: CDK9/cyclin T1 (Homo sapiens) (UniProt O60563+P50750); assay: Inhibition of full length human recombinant His-tagged CDK9/Cyclin T expressed in baculovirus expression system using Cdk7/9tide as substrate at 0.1 uM by adapta assay relative to control
Outline: (§2)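 Single-point kinase selectivity screen at 0.1 μM compound across a panel of 52 kinases, recorded as percent inhibition for each kinase.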

[12] = biological target: Glycogen synthase kinase-3 alpha (Homo sapiens) (UniProt P49840); assay: Inhibition of recombinant GSK3alpha (unknown origin) at 0.1 uM relative to control
Outline: (§3)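 Single-concentration screen at 0.1 μM within a 52-kinase selectivity panel, with percent inhibition reported for each kinase.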

[13] = biological target: T1, Homeodomain-interacting protein kinase 4 (Homo sapiens) (UniProt Q8NE63); assay: Inhibition of full length human recombinant N-terminal GST-tagged HIPK4 expressed in baculovirus expression system using Ser/Thr peptide 18 substrate at 0.1 uM by Z-Lyte assay relative to control; outline: as §3
T1 sequence (whole entry): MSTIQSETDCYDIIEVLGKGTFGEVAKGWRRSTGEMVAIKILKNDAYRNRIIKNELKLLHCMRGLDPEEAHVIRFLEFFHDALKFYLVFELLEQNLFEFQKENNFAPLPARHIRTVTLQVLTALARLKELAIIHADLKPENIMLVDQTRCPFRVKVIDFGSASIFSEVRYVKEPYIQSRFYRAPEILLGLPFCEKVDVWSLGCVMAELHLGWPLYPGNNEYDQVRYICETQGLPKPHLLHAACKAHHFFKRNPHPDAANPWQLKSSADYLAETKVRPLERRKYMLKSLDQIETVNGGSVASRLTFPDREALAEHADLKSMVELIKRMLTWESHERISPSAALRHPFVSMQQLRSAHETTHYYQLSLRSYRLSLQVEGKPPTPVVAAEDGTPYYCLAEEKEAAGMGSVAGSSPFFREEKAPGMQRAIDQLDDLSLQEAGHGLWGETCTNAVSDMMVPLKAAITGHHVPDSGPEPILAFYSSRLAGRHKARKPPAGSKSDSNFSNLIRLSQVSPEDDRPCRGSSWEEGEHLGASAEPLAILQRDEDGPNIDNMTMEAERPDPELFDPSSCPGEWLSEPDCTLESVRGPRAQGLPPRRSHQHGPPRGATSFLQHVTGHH

[14] = biological target: Serine/threonine-protein kinase Nek4 (Homo sapiens) (UniProt P51957); assay: Inhibition of full length human recombinant GST-tagged NEK4 expressed in baculovirus expression system using Ser/Thr peptide 17 substrate at 0.1 uM by Z-Lyte assay relative to control; outline: as §2
[15] = biological target: PAS domain-containing serine/threonine-protein kinase (Homo sapiens) (UniProt Q96RG2); assay: Inhibition of human recombinant GST-tagged PASK (879 to 1323 residues) expressed in baculovirus expression system at 0.1 uM relative to control; outline: as §2
Sequence of PAS domain-containing serine/threonine-protein kinase (Homo sapiens) (Q96RG2 whole entry, the tested form may be a part): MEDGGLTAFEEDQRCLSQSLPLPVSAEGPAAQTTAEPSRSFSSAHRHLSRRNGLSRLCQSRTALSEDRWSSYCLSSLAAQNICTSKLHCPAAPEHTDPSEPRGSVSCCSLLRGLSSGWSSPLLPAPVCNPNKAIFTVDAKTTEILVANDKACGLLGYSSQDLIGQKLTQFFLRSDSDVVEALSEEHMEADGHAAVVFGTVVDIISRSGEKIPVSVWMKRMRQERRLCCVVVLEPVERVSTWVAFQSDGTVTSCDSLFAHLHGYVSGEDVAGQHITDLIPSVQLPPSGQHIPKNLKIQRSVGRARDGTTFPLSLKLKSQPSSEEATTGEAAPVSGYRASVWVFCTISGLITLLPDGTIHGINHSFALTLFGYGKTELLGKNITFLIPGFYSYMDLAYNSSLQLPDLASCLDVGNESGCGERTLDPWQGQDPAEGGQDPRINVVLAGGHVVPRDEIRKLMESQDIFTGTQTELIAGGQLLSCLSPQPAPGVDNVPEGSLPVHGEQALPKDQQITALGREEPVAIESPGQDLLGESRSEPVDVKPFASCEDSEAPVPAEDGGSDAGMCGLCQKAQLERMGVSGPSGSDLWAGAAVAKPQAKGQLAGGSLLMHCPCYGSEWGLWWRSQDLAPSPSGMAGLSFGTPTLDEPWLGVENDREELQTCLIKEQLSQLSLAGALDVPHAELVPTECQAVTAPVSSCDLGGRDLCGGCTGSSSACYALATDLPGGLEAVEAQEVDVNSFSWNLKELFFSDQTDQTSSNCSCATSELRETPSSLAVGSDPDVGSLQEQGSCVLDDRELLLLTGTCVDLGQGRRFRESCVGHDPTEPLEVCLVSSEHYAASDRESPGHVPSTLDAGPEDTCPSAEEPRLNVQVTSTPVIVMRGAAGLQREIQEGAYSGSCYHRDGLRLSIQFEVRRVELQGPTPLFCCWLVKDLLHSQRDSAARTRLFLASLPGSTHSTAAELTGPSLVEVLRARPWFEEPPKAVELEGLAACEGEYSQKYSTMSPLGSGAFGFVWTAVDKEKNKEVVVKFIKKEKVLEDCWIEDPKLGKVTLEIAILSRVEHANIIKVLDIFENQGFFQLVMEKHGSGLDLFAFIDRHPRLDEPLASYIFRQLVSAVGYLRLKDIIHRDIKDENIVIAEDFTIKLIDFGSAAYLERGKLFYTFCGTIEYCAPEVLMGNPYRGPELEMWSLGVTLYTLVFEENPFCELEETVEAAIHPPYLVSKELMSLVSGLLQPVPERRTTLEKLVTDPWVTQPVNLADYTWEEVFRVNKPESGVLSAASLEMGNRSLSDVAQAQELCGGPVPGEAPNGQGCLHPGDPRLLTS

Sequence of CDK8/Cyclin C (P49336 whole entry): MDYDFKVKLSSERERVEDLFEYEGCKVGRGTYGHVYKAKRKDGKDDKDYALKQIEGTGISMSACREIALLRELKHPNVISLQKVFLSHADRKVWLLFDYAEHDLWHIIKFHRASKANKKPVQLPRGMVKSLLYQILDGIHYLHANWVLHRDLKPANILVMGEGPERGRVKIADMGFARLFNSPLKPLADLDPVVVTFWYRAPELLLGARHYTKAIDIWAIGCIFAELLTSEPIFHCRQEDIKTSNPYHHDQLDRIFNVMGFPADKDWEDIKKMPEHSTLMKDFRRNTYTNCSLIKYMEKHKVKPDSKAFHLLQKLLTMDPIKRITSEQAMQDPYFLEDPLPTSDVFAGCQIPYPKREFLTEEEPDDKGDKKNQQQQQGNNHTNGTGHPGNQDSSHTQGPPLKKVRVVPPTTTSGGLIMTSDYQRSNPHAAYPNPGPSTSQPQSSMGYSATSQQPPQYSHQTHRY
Sequence of CDK8/Cyclin C (P24863 whole entry, further chain): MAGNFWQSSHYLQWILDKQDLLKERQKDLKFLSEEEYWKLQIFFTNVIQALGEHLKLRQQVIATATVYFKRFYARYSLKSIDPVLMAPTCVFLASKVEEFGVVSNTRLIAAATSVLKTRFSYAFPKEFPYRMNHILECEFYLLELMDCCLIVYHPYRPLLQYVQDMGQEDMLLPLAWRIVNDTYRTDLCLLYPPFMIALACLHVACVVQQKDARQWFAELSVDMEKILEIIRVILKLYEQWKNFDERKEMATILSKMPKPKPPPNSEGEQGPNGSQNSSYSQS
Sequence of Serine/threonine-protein kinase Nek4 (Homo sapiens) (P51957 whole entry, looked up, the tested form may be a part): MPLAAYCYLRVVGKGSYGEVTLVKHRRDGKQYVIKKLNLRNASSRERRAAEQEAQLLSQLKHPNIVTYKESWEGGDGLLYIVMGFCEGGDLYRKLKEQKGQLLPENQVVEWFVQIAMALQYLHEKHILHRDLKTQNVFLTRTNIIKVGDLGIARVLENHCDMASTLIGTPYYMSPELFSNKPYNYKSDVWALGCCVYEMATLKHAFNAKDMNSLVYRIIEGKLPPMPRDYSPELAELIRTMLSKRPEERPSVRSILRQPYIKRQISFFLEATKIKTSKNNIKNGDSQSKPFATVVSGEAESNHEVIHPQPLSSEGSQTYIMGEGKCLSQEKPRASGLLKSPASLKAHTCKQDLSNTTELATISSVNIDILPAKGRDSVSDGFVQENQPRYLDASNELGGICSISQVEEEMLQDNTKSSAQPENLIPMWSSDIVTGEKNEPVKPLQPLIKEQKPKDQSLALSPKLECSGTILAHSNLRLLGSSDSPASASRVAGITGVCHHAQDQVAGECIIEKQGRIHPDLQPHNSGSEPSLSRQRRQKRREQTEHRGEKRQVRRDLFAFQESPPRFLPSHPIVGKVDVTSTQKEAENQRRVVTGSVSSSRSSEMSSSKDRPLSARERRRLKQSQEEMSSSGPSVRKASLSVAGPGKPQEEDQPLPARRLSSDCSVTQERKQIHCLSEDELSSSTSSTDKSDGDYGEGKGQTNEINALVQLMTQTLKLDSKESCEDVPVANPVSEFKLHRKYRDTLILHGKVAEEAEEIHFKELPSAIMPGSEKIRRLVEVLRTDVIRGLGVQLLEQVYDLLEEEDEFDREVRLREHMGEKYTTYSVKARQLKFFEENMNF
Sequence of Glycogen synthase kinase-3 alpha (Homo sapiens) (P49840 2-483 limits assumed): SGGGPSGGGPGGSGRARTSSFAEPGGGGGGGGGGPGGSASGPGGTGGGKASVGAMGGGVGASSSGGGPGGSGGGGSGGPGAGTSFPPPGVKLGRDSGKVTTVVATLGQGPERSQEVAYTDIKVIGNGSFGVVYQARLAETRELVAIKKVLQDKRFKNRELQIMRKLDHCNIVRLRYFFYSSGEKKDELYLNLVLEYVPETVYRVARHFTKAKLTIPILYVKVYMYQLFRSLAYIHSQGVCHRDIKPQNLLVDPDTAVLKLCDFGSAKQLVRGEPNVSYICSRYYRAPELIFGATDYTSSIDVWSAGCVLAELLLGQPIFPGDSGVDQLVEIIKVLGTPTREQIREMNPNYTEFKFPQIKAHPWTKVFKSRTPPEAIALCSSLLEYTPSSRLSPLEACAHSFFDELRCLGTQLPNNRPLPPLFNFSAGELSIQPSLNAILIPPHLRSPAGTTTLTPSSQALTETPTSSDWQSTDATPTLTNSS
Sequence of CDK9/cyclin T1 (O60563 whole entry): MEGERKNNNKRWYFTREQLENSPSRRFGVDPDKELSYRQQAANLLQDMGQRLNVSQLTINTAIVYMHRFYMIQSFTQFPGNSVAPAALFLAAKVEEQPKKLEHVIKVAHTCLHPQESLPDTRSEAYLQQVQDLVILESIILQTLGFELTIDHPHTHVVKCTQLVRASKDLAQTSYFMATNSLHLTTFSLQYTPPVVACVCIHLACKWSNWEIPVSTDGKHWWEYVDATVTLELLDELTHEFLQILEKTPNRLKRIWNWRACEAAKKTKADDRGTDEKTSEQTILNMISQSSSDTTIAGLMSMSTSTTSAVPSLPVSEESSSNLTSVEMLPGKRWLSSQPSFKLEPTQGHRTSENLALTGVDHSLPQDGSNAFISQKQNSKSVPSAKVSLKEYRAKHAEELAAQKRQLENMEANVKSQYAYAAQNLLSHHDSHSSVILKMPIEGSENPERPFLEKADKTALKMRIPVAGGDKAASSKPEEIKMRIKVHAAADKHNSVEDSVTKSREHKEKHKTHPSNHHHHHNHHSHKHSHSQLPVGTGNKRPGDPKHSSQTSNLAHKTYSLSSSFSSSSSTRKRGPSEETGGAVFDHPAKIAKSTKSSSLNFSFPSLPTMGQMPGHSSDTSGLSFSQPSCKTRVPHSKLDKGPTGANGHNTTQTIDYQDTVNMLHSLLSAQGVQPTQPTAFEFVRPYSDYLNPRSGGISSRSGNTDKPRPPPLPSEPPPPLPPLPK
Sequence of CDK9/cyclin T1 (P50750 whole entry): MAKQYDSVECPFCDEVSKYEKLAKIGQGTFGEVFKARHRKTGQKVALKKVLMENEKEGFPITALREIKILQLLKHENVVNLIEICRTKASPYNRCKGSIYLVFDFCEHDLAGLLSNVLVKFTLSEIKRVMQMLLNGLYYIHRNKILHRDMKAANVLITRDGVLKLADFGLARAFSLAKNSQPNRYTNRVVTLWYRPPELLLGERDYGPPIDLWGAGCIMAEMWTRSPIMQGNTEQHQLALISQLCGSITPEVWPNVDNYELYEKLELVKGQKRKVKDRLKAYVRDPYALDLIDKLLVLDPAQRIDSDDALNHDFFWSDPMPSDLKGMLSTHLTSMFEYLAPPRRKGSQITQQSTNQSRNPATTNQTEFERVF

Structure (SMILES)	IC50 (CDK8/Cyclin C)	fraction unbound [1]	fraction unbound [2]	fraction unbound [3]	solubility kinetic at 24 h, 200 µM [4]	Papp A→B [8]	other results
N#Cc1ccc(Oc2cncc3sc(C(N)=O)cc23)cc1	5.1 nM	0.153	0.127	0.109	8 µM (≈ 2.36 µg/mL)	–	–
O=C(NC1CC1)c1cc2c(Oc3ccc(Cl)cc3)cncc2s1	24 nM	0.008	0.007	0.009	–	–	–
NC(=O)c1ccc(Oc2cncc3sc(C(N)=O)cc23)cc1	21 nM	0.227	0.232	0.217	7 µM (≈ 2.19 µg/mL)	–	–
NC(=O)c1cc2c(Oc3ccc(OC(F)(F)F)cc3)cncc2s1	12 nM	0.021	0.032	0.028	< 1 µM	–	EC50 [5]: > 10000 nM; EC50 [6]: > 10000 nM
N#Cc1ccc(Oc2cncc3sc(-c4nnn[nH]4)cc23)cc1	1 nM	–	–	–	–	2.5 ×10⁻⁶ cm/s	EC50 [5]: > 10000 nM; EC50 [6]: > 10000 nM
CN1CC[C@H](c2c(O)cc(O)c3c(=O)cc(-c4ccccc4Cl)oc23)[C@H](O)C1 [ALVOCIDIB]	–	–	–	–	–	–	EC50 [5]: 34 nM
Cc1ccc(Oc2cncc3sc(-c4nn[nH]n4)cc23)cc1	1.6 nM	–	–	–	–	12 ×10⁻⁶ cm/s	EC50 [5]: > 10000 nM; EC50 [6]: > 10000 nM
CCNC(=O)c1cc2c(Oc3ccc(Cl)cc3)cncc2s1	16 nM	–	–	–	–	–	–
O=C(c1cc2c(Oc3ccc(Cl)cc3)cncc2s1)C1CC1	59 nM	–	–	–	–	–	–
CC(C)NC(=O)c1cc2c(Oc3ccc(Cl)cc3)cncc2s1	100 nM	–	–	–	–	–	–
CCC(=O)c1cc2c(Oc3ccc(Cl)cc3)cncc2s1	29 nM	< 0.001	< 0.001	< 0.001	–	–	–
Clc1ccc(Oc2cncc3sc(-c4nnn[nH]4)cc23)cc1	1.1 nM	–	–	–	–	11 ×10⁻⁶ cm/s	EC50 [5]: > 10000 nM; EC50 [6]: > 10000 nM
COC(=O)c1cc2c(Oc3ccc(Cl)cc3)cncc2s1	62 nM	–	–	–	–	–	–
CC(=O)Nc1ccc(Oc2cncc3sc(-c4nnn[nH]4)cc23)cc1	2 nM	–	–	–	–	0.8 ×10⁻⁶ cm/s	–
CN(C)C(=O)c1cc2c(Oc3ccc(Cl)cc3)cncc2s1	75 nM	–	–	–	–	–	–

Second part, led by results:

IC50 (CDK8/Cyclin C)	fraction unbound [1]	fraction unbound [2]	fraction unbound [3]	solubility kinetic at 24 h, 200 µM [4]	Papp A→B [8]	Structure (SMILES)	other results
8 nM	0.007	0.008	0.012	10 µM (≈ 3.19 µg/mL)	–	Cc1ncc(Oc2ccc(Cl)cc2)c2cc(C(N)=O)sc12	EC50 [5]: > 10000 nM; EC50 [6]: 8700 nM; Ratio [7]: 1000
25 nM	0.064	0.06	0.098	10 µM (≈ 3 µg/mL)	–	COc1ccc(Oc2cncc3sc(C(N)=O)cc23)cc1	–
6.2 nM	–	–	–	6.3 µM (≈ 1.92 µg/mL)	–	NC(=O)c1cc2c(Oc3ccc(Cl)cc3)cncc2s1	IC50 (CDK9/cyclin T1): 2200 nM
1.5 nM	0.0187	0.023	0.041	5.5 µM (≈ 1.76 µg/mL)	–	NC(=O)c1cc2c(Oc3ccc(Cl)cc3)cnc(N)c2s1	IC50 (CDK9/cyclin T1): 1100 nM; EC50 [5]: 6700 nM; EC50 [6]: 5400 nM; Activity (HCT-116 [9]): Active; Activity (HCT-116 [10]): Active; Ratio [7]: 1000
5.5 nM	–	–	–	–	9.1 ×10⁻⁶ cm/s	Fc1ccc(Oc2cncc3sc(-c4nnn[nH]4)cc23)cc1	–
1.1 nM	–	–	–	–	24 ×10⁻⁶ cm/s	FC(F)(F)Oc1ccc(Oc2cncc3sc(-c4nnn[nH]4)cc23)cc1	EC50 [5]: > 10000 nM; EC50 [6]: > 10000 nM
32 nM	0.003	0.002	0.003	–	–	CC(=O)c1cc2c(Oc3ccc(Cl)cc3)cncc2s1	–
8.2 nM	0.015	0.01	0.023	–	–	CNC(=O)c1cc2c(Oc3ccc(Cl)cc3)cncc2s1	–
2.8 nM	0.002	0.003	0.003	–	–	O=C(O)c1cc2c(Oc3ccc(Cl)cc3)cncc2s1	EC50 [5]: > 10000 nM; EC50 [6]: > 10000 nM
5.3 nM	0.002	0.001	0.002	–	–	CNC(=O)c1cc2c(Oc3ccc(I)cc3)cncc2s1	–
11 nM	–	–	–	< 1 µM	–	NC(=O)c1cc2c(Oc3ccc(Cl)cc3)cnc(Cl)c2s1	–
3 nM	–	–	–	–	1.9 ×10⁻⁶ cm/s	NC(=O)c1ccc(-c2ccc(Oc3cncc4sc(-c5nn[nH]n5)cc34)cc2)cc1	inhibition [11]: > 50%; inhibition [12]: > 80%; inhibition [13]: > 80%; inhibition [14]: > 80%; inhibition [15]: > 80%
4.4 nM	–	–	–	–	0.7 ×10⁻⁶ cm/s	NC(=O)c1ccc(Oc2cncc3sc(-c4nnn[nH]4)cc23)cc1	–
6 nM	0.028	0.041	0.039	< 1 µM	–	Cc1ccc(Oc2cncc3sc(C(N)=O)cc23)cc1	–
8.3 nM	–	–	–	–	4.1 ×10⁻⁶ cm/s	c1ccc(Oc2cncc3sc(-c4nn[nH]n4)cc23)cc1	–
0.7 nM	–	–	–	–	24 ×10⁻⁶ cm/s	Ic1ccc(Oc2cncc3sc(-c4nn[nH]n4)cc23)cc1	inhibition [11]: > 30%; inhibition [12]: > 80%; inhibition [13]: > 80%; inhibition [14]: > 30%; inhibition [15]: > 50%
29 nM	0.09	0.152	0.204	18 µM (≈ 5.89 µg/mL)	–	CC(=O)Nc1ccc(Oc2cncc3sc(C(N)=O)cc23)cc1	–
16 nM	–	–	–	< 1 µM	–	NC(=O)c1cc2c(Oc3ccc(Cl)cc3)cnc(F)c2s1	–
